Measured values taken from ChEMBL document CHEMBL4651341, “The discovery of a novel series of compounds with single-dose efficacy against juvenile and adult Schistosoma species” (PLoS Negl Trop Dis, 2021).
In brackets after ≈: the same amount, converted by molar mass.

Columns and labels:
[1] = Mean observed clearance in Swiss albino male mice at 1 mg/kg per compound (administered iv in a mixture of 5 compounds to 3 mice) assessed by LCMS/MS.; format: ADME, organism-based; conditions: male, Swiss albino, mouse, in vivo, read-out: Clearance (converted)
How it was run: (§1)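 Male Swiss albino mice (~30 g), 3 per experiment, mostly dosed as mixtures of 5 compounds iv via the lateral tail vein. Vehicle: 10% DMSO/90% 50 mM Na2HPO4 with 0.5% Tween-80. Blood sampled at 5, 15, 30 min and 1, 2, 4, 8, 24 h. Plasma stored at −20 °C and quantified by LC-MS after acetonitrile precipitation.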

[2] = Percentage of parent compound remaining after incubation for 90 minutes with cyropreserved mouse hepatocytes at a concentration of 1uM compound and […], determined by LCMS; format: ADME, tissue-based, Hepatocyte; conditions: cryopreserved mouse hepatocytes, read-out: Stability
How it was run: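 Compound was incubated at 1 µM final (2 µM working solution mixed 1:1 with hepatocyte suspension) in supplemented KHB pH 7.4. Conditions: 37 °C, 5% CO2, gentle mixing, duplicates. Reaction quenched with ice-cold acetonitrile containing standard; analysed by LC-MS/MS. % remaining = AUC at t / AUC at T0.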

[3] = Mean oral bioavailability in Swiss albino male mice at […] per compound (administered in a mixture of 5 compounds to 3 mice) assessed by LCMS/MS.; note: dose 2.5 mg/kg; format: ADME, organism-based; conditions: mouse, in vivo
[4] = Mean time to peak plasma concentration in Swiss albino male mice at […] per compound (administered orally in a mixture of 5 compounds to 3 mice) assessed by LCMS/MS.; format: ADME, organism-based; conditions: mouse, po
[5] = test system: Schistosoma mansoni; experiment: Concentration required to kill 50% of 21 day old worms 5 days after drug treatment.; format: functional, organism-based; conditions: Puerto Rican, 120 h
How it was run: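 Juvenile S. mansoni (Puerto Rican strain) were perfused from CD1 mice 3 weeks post-infection and washed. They were cultured 6–8 per well in 200 µL DMEM with 2 mM glutamine, penicillin/streptomycin and 10% FCS at 37 °C, 5% CO2. Viability of individual worms was scored on day 5 after dosing (120 h).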

[6] = Mean AUC inf in Swiss albino male mice at 1 mg/kg per compound (administered iv in a mixture of 5 compounds to 3 mice) assessed by LCMS/MS.; format: ADME, organism-based; conditions: male, Swiss albino, mouse, in vivo; how it was run: as §1
[7] = Mean plasma concentration at 4h in Swiss albino male mice at […] per compound (administered orally in a mixture of 5 compounds to 3 mice) assessed by LCMS/MS.; format: ADME, organism-based; conditions: mouse, po
[8] = Mean half-life in Swiss albino male mice at 1 mg/kg per compound (administered iv in a mixture of 5 compounds to 3 mice) assessed by LCMS/MS.; format: ADME, organism-based; conditions: mouse, in vivo
How it was run: (§2)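 Male Swiss albino mice (~30 g), 3 per experiment, mostly dosed as mixtures of 5 compounds iv via the lateral tail vein. Vehicle: 10% DMSO/90% 50 mM Na2HPO4 with 0.5% Tween-80. Plasma stored at −20 °C and quantified by LC-MS after acetonitrile precipitation.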

[9] = test system: Schistosoma mansoni; experiment: Concentration required to kill 50% of 42 day old worms 5 days after drug treatment.; format: functional, organism-based; conditions: Puerto Rican, 120 h
How it was run: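 Adult S. mansoni were perfused from CD1 mice 6 weeks post-infection and washed. They were cultured 3 pairs per well in 1 mL DMEM with 2 mM glutamine, penicillin/streptomycin and 10% FCS […] at 37 °C, 5% CO2. Viability of individual worms was scored on day 5 (120 h).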

[10] = Mean plasma concentration at 24h in Swiss albino male mice at […] per compound (administered orally in a mixture of 5 compounds to 3 mice) assessed by LCMS/MS.; format: ADME, organism-based; conditions: mouse, po
[11] = Mean volume of distribution at steady state in Swiss albino male mice at 1 mg/kg per compound (administered iv in a mixture of 5 compounds to 3 mice) assessed by LCMS/MS.; format: ADME, organism-based; conditions: mouse, in vivo, read-out: Volume; how it was run: as §2
[12] = Concentration required to kill 50% HepG2 cells as detected by MTT staining; format: toxicity, cell-based; conditions: homo sapiens, read-out: TC50 (the source's name)
[13] = Solubility at 25 degC of compound (diluted from DMSO) in PBS at pH 7.4 determined after 24h (1h sonication, 22h shaking, 1h sonication) by LCMS/MS; format: physicochemical
[14] = Partition coefficient of compound between n-octanol and PBS (pH7.4); format: physicochemical; conditions: octanol/water, pH 7.4
How it was run: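 Shake-flask method using octanol and PBS pH 7.4, each pre-saturated with the other. Compound was shaken 2 h at 850 rpm, 25 °C, then the phases were separated by centrifugation and both layers diluted and analysed by LC-MS/MS. LogD = log(octanol AUC × relative dilution / buffer AUC).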

[15] = male, Swiss albino, read-out: Bioavailability

| SMILES | clearance [1] [mL/min/kg] | remaining at 1.5 h, 1 µM [2] [%] | bioavailability [3, 15] [%] | Tmax [4] [min] | AUC(0-inf) [6] [ng·h/mL] | concentration at 4 h [7] [ng/mL] | half-life [8] [min] | concentration at 24 h [10] [ng/mL] | Vd [11] [L/kg] | solubility kinetic at 24 h [13] [µM] | bioavailability [3] [%] | Lipophilicity [14] | EC50 [5] [nM] | EC50 [9] [nM] | CC50 [12] [µM] |
| --- | --- | --- | --- | --- | --- | --- | --- | --- | --- | --- | --- | --- | --- | --- | --- |
| CC(C)c1nc2cnc(-c3cccc(S(F)(F)(F)(F)F)c3)cn2c1-c1c(F)cc(O)cc1F | 36.2 | 31.1 | 18.4 | 15 | 231 | 16.6 | 106 | 0.1 | 2.64 | 6.63 (≈ 3.26 µg/mL) | – | – | < 12 | 23.8 | 6.6 |
| CCc1nc2cnc(-c3ccc(F)c(C(F)(F)F)c3)cn2c1-c1c(F)cc(O)cc1F | 18 | 36 | 47.7 | 15 | 464 | 50.3 | 600 | 12.3 | 8.79 | 1.5 (≈ 0.656 µg/mL) | – | – | 51.4 | 52.8 | 8.3 |
| CC(C)c1nc2cnc(-c3cccc(C(F)(F)F)c3)cn2c1-c1c(F)cc(O)cc1F | – | 30.2 | – | – | – | – | – | – | – | 0.951 (≈ 0.412 µg/mL) | – | – | 93.7 | < 45.5 | 7.5 |
| CC(C)c1nn2cnc(-c3ccc(F)c(C(F)(F)F)c3)cc2c1-c1c(F)cc(O)cc1F | 25.2 | 42.2 | 14.3 | 20 | 342 | 22.4 | – | 0.01 | 1.77 | 6.55 (≈ 2.96 µg/mL) | – | – | 26.9 | 21.7 | 8.9 |
| CCc1nn2cnc(-c3ccc(F)c(C(F)(F)F)c3)cc2c1-c1c(F)cc(O)cc1F | 58.5 | 50.7 | 21.1 | 20 | 144 | 9.68 | 74.4 | 0.01 | 4.06 | 1.21 (≈ 0.529 µg/mL) | – | – | 32.3 | 10.9 | 9.8 |
| Oc1cc(F)c(-c2c(C3CCC3)nc3cnc(-c4ccc(F)c(C(F)(F)F)c4)cn23)c(F)c1 | 7.9 | 48.2 | 48.6 | 20 | 1060 | 161 | 550 | 21.7 | 4.74 | 51.6 (≈ 23.9 µg/mL) | – | – | 72.9 | 58.6 | 5.7 |
| Cc1nc2cnc(-c3ccc(F)c(C(F)(F)F)c3)cn2c1-c1c(F)cc(OP(=O)(O)O)cc1F | 75.3 | 40.8 | 39.3 | 15 | 111 | 15.6 | 139 | 0.1 | 7.18 | 136 (≈ 68.4 µg/mL) | – | – | 103 | – | 6.8 |
| Cc1nc2cnc(-c3ccc(F)c(C(F)(F)C(F)(F)F)c3)cn2c1-c1c(F)cc(O)cc1F | – | 31.6 | – | – | – | – | – | – | – | 2.43 (≈ 1.15 µg/mL) | – | – | 20.5 | 19.5 | 8.8 |
| Cc1nc2cnc(-c3cccc(C(F)(F)C(F)(F)F)c3)cn2c1-c1c(F)cc(O)cc1F | 26.2 | 33.5 | 57.1 | 15 | 320 | 55.8 | – | 7 | 8.08 | 2.33 (≈ 1.06 µg/mL) | – | – | 35.1 | 33.9 | 9.3 |
| Oc1cc(F)c(-c2c(C3CC3)nc3cnc(-c4ccc(F)c(C(F)(F)C(F)(F)F)c4)cn23)c(F)c1 | – | 54.3 | – | – | – | – | – | – | – | 3.14 (≈ 1.57 µg/mL) | – | – | 23.9 | 10.5 | 9.4 |

Now from value to molecule, other results behind:

| clearance [1] [mL/min/kg] | remaining at 1.5 h, 1 µM [2] [%] | bioavailability [3, 15] [%] | Tmax [4] [min] | AUC(0-inf) [6] [ng·h/mL] | concentration at 4 h [7] [ng/mL] | half-life [8] [min] | concentration at 24 h [10] [ng/mL] | Vd [11] [L/kg] | solubility kinetic at 24 h [13] [µM] | bioavailability [3] [%] | Lipophilicity [14] | SMILES | EC50 [5] [nM] | EC50 [9] [nM] | CC50 [12] [µM] |
| --- | --- | --- | --- | --- | --- | --- | --- | --- | --- | --- | --- | --- | --- | --- | --- |
| 5.83 | 41.3 | 81.8 | 40 | 1440 | 371 | 479 | 60.5 | 3.16 | – | – | – | CC(C)c1nc2cnc(-c3ccc(F)c(C(F)(F)F)c3)cn2c1-c1ccc2[nH]ncc2c1 | 174 | 185 | – |
| – | 16.7 | – | – | – | – | – | – | – | – | – | – | CC(C)c1cccc(-c2cn3c(-c4ccc5[nH]ncc5c4F)c(C(F)(F)F)nc3cn2)c1 | 5.18 | 5.3 | 12.9 |
| – | 80.9 | – | – | – | – | – | – | – | 1.7 (≈ 0.842 µg/mL) | – | – | Fc1c(-c2c(C3CC3)nc3cnc(-c4cccc(S(F)(F)(F)(F)F)c4)cn23)ccc2[nH]ncc12 | 35.8 | 20.7 | 20.7 |
| 3.23 | 94.2 | 81 | 60 | 2700 | 358 | 1330 | 165 | 5.89 | 0.785 (≈ 0.392 µg/mL) | – | – | Fc1ccc(-c2cn3c(-c4ccc5[nH]ncc5c4F)c(C(F)(F)F)nc3cn2)cc1OC(F)(F)F | 20.8 | 16.9 | 12.2 |
| – | – | – | 40.2 | 340 | 185 | – | – | – | – | 152 | 5.47 = | CC(C)Oc1cc(-c2cn3c(-c4ccc5[nH]ncc5c4F)c(C(F)(F)F)nc3cn2)ccc1F | – | – | 9.25 |
| – | 69 | – | – | – | – | – | – | – | – | – | – | Fc1c(-c2c(C(F)(F)F)nc3cnc(-c4cccc(C(F)(F)F)c4)cn23)ccc2[nH]ncc12 | 41.5 | 25.2 | – |
| 5.75 | 68.1 | 83.3 | 140 | 1470 | 381 | 538 | 71.4 | 3.39 | 0.865 (≈ 0.446 µg/mL) | – | – | CC(C)c1nc2cnc(-c3ccc(F)c(S(F)(F)(F)(F)F)c3)cn2c1-c1ccc2[nH]ncc2c1F | 8.21 | 11.2 | – |
| – | 20.3 | – | – | – | – | – | – | – | – | – | – | CC(C)c1nc2cnc(-c3ccc(F)c(C(F)(F)F)c3)cn2c1-c1ccc(O)cc1Cl | 127 | 102 | – |
| 35.7 | – | 121 | 79.8 | 230 | 123 | 132 | 3.2 | 3.77 | – | – | – | Fc1ccc(-c2cn3c(-c4ccc5[nH]ncc5c4F)c(C(F)(F)F)nc3cn2)cc1C1CCC1 | 59.1 | 45.8 | 6.09 |
| – | 76.5 | – | – | – | – | – | – | – | 2.95 (≈ 1.38 µg/mL) | – | – | Fc1c(-c2c(C(F)(F)F)nc3cnc(-c4ccnc(C(F)(F)F)c4)cn23)ccc2[nH]ncc12 | 138 | 117 | 7 |
| 3.08 | 56.2 | 91.3 | 100 | 2730 | 322 | 1400 | 208 | 6.69 | – | – | – | Fc1ccc(-c2cn3c(-c4ccc5[nH]ncc5c4)c(C(F)(F)F)nc3cn2)cc1C(F)(F)F | 350 | 329 | – |
